MIC data for nine compounds are collected here from ChEMBL document CHEMBL1141427, “Antifungal amides from Piper scutifolium and Piper hoffmanseggianum” (2007).

The test system of assay [1] is Cladosporium sphaerospermum. In words: Antifungal activity against Cladosporium sphaerospermum after 72 hrs. The assay is classed as functional. In outline:
(§1)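 TLC bioautography: compounds applied to TLC plates, sprayed with a fungal spore suspension in glucose and salt solution, incubated 72 h in darkness in a moistened chamber at 25 °C. Clear inhibition zones against a dark background read as the minimum amount (µg) inhibiting growth on the plate. Strains: C. cladosporioides SPC 140, C. sphaerospermum SPC 491. Nystatin and miconazole positive controls; ampicillin and chloramphenicol negative controls.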

Assay [2] relates to Cladosporium cladosporioides. The assay can be described thus: Antifungal activity against Cladosporium cladosporioides after 72 hrs. Format: functional. The procedure, abridged:
as §1

Take `CC(=O)OC(C)(C)CNC(=O)/C=C/C=C/c1ccc2c(c1)OCO2` [CORCOVADINE]: the MIC in assay [1] and in assay [2] was 1 µg throughout.
With `COc1c(OC)c(OC)c2c3c(cc4ccccc42)NC(=O)c13` [PIPEROLACTAM C], the MIC in assay [1] was determined as 50 µg; in assay [2], 5 µg.
For NYSTATIN, the MIC in assay [1] and in assay [2] was 1 µg each time.
Consider `CC(C)CNC(=O)/C=C/C=C\c1ccc2c(c1)OCO2` [SCUTIFOLAMIDE A], for which the MIC in assay [1] and in assay [2] was 5 µg in each case.
With `CC(=O)OC(C)(C)CNC(=O)/C=C\C=C/c1ccc2c(c1)OCO2` [ISOCORCOVADINE], the MIC in assay [1] stood at 1 µg; in assay [2] it was 2.5 µg.
With `CC(C)CNC(=O)/C=C\C=C/c1ccc2c(c1)OCO2` [ISOPIPERLONGUMININE], the MIC in assay [1] and in assay [2] was 0.25 µg in each case.
Regarding `Clc1ccc(COC(Cn2ccnc2)c2ccc(Cl)cc2Cl)c(Cl)c1` (stereo not drawn) [MICONAZOLE], the MIC in assay [1] and in assay [2] was 1 µg in each case.
Consider `CC(C)CNC(=O)/C=C/C=C/c1ccc2c(c1)OCO2` [PIPERLONGUMININE], for which the MIC in assay [1] and in assay [2] was 1 µg in each case.
For `COc1ccc(C/C=C/C=C/C(=O)NCC(C)C)cc1` [PIPEROVATINE], the MIC in assay [1] and in assay [2] was 1 µg throughout.
